High-throughput results (PubChem)
Compounds with a hit are over-represented: about 2.4% of the library has one in this group of screens.
MEX-5 binding: MEX-5 zinc finger RNA-binding disruptors – biochemical, C. elegans, fluorescence polarization, MLPCN library, primary screen | 0.38% of 300,000 active | MEX-5/FITC-TCR2 RNA binding; active compounds read low | Zinc finger protein mex-5 (Caenorhabditis elegans), Q9XUB2 | activity score (negative = inhibition of binding), % at 10 µM;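 active = inhibition past about -25% in most replicates, and total fluorescence under double the plate's negative control median, limit read from the data; inconclusive = replicates evenly split on the limit, or fluorescence at least double controls; inactive = too little inhibition in most replicates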;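 note: 0% = DMSO and -100% = 5 µM competing unlabeled TCR2 RNA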
Target sequence (Q9XUB2 whole entry, looked up): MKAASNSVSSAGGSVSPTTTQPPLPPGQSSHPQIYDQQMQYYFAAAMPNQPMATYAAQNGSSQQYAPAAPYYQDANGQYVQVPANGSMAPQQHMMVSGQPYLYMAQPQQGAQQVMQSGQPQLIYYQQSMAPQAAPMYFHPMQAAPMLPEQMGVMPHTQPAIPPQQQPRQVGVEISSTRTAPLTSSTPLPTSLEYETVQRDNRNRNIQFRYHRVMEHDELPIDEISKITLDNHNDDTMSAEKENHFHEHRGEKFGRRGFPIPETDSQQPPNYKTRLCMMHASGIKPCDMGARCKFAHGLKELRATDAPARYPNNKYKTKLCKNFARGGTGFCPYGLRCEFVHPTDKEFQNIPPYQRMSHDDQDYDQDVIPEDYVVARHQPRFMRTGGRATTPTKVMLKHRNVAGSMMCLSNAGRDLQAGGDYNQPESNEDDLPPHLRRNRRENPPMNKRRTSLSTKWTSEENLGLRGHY
RanGTP-Impb inh: inhibitors of RanGTP-importin-beta interaction, primary screen, biochemical, FRET, CFP-Ran, YFP-importin-beta, homogeneous. Ran GTPase (GTP-bound) - importin-beta complex. cell-free CFP-Ran/YFP-importin-beta FRET ratio. inhibition, % (no concentration beside the values). 1.1% of 300,000 active. AID 2216, 2009;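 active = more than half of the replicate wells show a fall in the fluorescence ratio signal beyond about 16%, limit read from the data, passing the limit was not always enough; inconclusive = exactly half of the replicate wells pass the set limit; inactive = fewer than half of replicates pass the limit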;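 note: 0% = DMSO wells and 100% = Ran loaded with GDP instead of GTP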
Runt-SMMHC FRET: inhibitors of RUNX1 Runt–CBFb-SMMHC binding, primary screen, biochemical, FRET, Cerulean-Runt, Venus-CBFb-SMMHC, uHTS; AID 1434, 2008; Cerulean-Runt/Venus-CBFb-SMMHC FRET ratio 530/480, 1 h; 0.74% of 220,000 active; inhibition, % at 20 µM; Runt-related transcription factor 1 (Homo sapiens) + Core-binding factor subunit beta …;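 active = mean inhibition across duplicate retests at 20 µM reaching about 50%, limit read from the data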;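 note: 0% = DMSO wells and 100% = wells with excess untagged CBFb-SMMHC; inhibitors lower the FRET ratio by blocking Runt binding to CBFb-SMMHC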
Runt-CBFb FRET: inhibitors of RUNX1 Runt–CBFb binding, primary screen, biochemical, FRET, Cerulean-Runt, Venus-CBFb, uHTS; Runt-related transcription factor 1 (Homo sapiens) + Core-binding factor subunit beta …; Cerulean-Runt/Venus-CBFb FRET ratio 530/480, 1 h; inhibition, % at 20 µM; 0.46% of 220,000 active;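 active = inhibition over about 50% at 20 µM in the single-dose screen, limit read from the data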;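 note: 0% = DMSO wells and 100% = excess unlabeled CBFb competitor control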
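Schedule: protein complex preformed 1 h, compound exposure 1 h, room temperature, dark; test system: Cerulean-labeled Runt domain protein; amount: 100 nM per protein; buffer or medium: Tris 50 mM pH 7.5, KCl, K2SO4, 0.01% BSA; read-out: loss of energy transfer signal; detection: FRET fluorescence; controls: 5 µM unlabeled CBFb as full-inhibition high control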
LANA-H2A inh: blockers of LANA interaction with H2A/H2B – biochemical, FP readout, HTS, primary screen | inhibition, % (concentration not given with the values) | AID 2629, 2010 | 0.6% of 320,000 active | Protein LANA1 (Human herpesvirus 8 type P (isolate GK18)), Q9QR71 | cell-free LANA-H2A/H2B peptide, fluorescence polarization; in the data active = inhibition mostly above about 10%, no sharp cut-off; inactive = mostly below about 6.7%
EBV gp42 block: Epstein-Barr virus gp42 inhibitors, primary screen, biochemical, uHTS, fluorescence polarization | Glycoprotein 42 (Epstein-Barr virus (strain AG876)), Q1HVG2 | Fluorescence polarization binding assay, mP read-out | inhibition, % (tested at 21.74 µM) | 0.42% of 220,000 active | AID 1085, 2008; in the data active = inhibition above about 50%
Target sequence (Q1HVG2 whole entry, looked up): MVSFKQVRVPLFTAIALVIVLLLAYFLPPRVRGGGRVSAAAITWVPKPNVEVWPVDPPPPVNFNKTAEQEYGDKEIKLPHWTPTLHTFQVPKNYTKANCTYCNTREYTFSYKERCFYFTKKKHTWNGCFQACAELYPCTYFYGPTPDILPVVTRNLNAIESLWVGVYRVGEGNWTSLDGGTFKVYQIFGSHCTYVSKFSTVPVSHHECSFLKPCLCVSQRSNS
RUNX1 CBFb TR: inhibitors of RUNX1 Runt–CBFb binding, biochemical, TR-FRET; AID 1502, 2009; shares compounds with Runt-CBFb FRET; TR-FRET RUNX1 Runt domain-CBFb binding; inhibition, % at 20 µM; 20% of 480 active; in the data active = inhibition above about 40%
* hit, by the source's call; u = inconclusive; x = no result given; + = active, no number.

SMILES	MEX-5 binding	RanGTP-Impb inh	Runt-SMMHC FRET	Runt-CBFb FRET	LANA-H2A inh	EBV gp42 block	RUNX1 CBFb TR
CNS(=O)(=O)c1ccc2nc(NC(=O)c3ccc(N4C(=O)CCC4=O)cc3)sc2c1	-1.0	1.2	59.8	55.1*	5.2	-21.6	11.9
CN(Cc1ccccc1)C1=CC(=[N+]2CCCCC2)CC(C)(C)C1	-2.1	3.9	8.1	-11.0	7.5	-63.2	x
CCc1ccc2[nH]c3nc(C)cc(C)c3c(=O)c2c1	-1.9	12.6	82.6*	57.5*	3.7	-5.7	-140.7
S=C(NCCCN1CCOCC1)NCCCN1CCOCC1	1.0	-1.3	23.2	50.4*	-0.7	-9.2	23.1
O=C1C=CC(=O)N1N(c1ccccc1)c1ccccc1	-1.0	1.2	x	71.7*	6.0	-10.7	-19.9
Cc1ccc(S(=O)(=O)N(CC(=O)NCc2ccc(F)cc2)C(=O)N2CCN(C)CC2)cc1	-0.6	-3.7	x	x	5.9	x	x
Cc1nn(-c2ccccc2)cc1C(c1c(N)[nH]c(=S)[nH]c1=O)c1c(N)[nH]c(=S)[nH]c1=O	1.4	-0.8	41.4	55.8*	-2.3	-13.3	57.5*
O=C(CSc1nc2ccccc2s1)Nc1cc(C(=O)O)cc(C(=O)O)c1	-0.1	-0.7	52.4	55.2*	-3.8	-7.0	33.2
C=CCSc1nnc(CCCCCN2C(=O)c3cccc4cccc(c34)C2=O)o1	1.9	u	-6.4	-10.0	-1.6	-7.7	x
COCCOC(=O)C1=C(C)NC2=C(C(=O)CC(C)(C)C2)C1c1cccnc1 (configuration not stated)	-1.3	10.8	108.7*	50.4*	-5.1	-3.0	19.1
COc1cc2c(cc1OC)C(c1cccc(Cl)c1)CC(=O)N2 (configuration not stated)	1.3	-3.3	x	x	-0.6	x	x
COc1ccc(C2CC(=O)N3CN(c4ccccc4F)CSC3=C2C#N)cc1OC (configuration not stated)	2.8	-157.6	87.4*	51.8*	-1.1	-3.2	17.1
CCOc1ccc2nc(NCCCNC(=O)c3cc(OC)c(OC)c(OC)c3)c(C#N)cc2c1	-0.6	134.9*	81.1*	59.5*	1.0	30.9	7.1
CCOC(=O)c1c(/N=C/N(C)C)sc(/C=N/Nc2ccccc2)c1-c1ccccc1	-1.5	-14.5	131.0*	70.8*	1.8	-59.4	-12.5
CCN1C/C(=C/c2sccc2C)c2nc3ccccc3c(C(=O)O)c2C1	-8.7	-94.4	-15.1	-1.9	1.9	-5.1	x
CCOC(=O)N/N=C/c1c(F)c(F)c(F)c(F)c1F	0.0	x	1.4	50.4*	0.3	-12.6	-14.5
Cc1ccccc1OCC(=O)Nc1ccc2[nH]ncc2c1	1.3	8.1	x	x	-0.9	x	x
CN(C)c1nc(SCC(=O)Nc2ccccc2)nc(N2CCOCC2)n1	1.6	-0.9	-4.4	0.1	-2.1	8.5	x
CCN1CCN(C2=C(NS(=O)(=O)c3ccc(NC(C)=O)cc3)C(=O)c3ccccc3C2=O)CC1	1.1	1.3	x	x	-1.7	x	x
CN1CCN(Cc2c(O)c(Cl)cc3c(-c4ccccc4)cc(=O)oc23)CC1	-0.1	-0.4	38.7	-2.3	0.1	-23.4	x
C=CCn1c(SCC(=O)NC2CCS(=O)(=O)C2)nnc1-c1ccncc1 (configuration not stated)	-2.1	-1.2	2.4	2.0	2.2	-3.9	x
O=C1CCNc2ccc(-c3ccccc3)cc21	-66.9*	-9.5	-145.5	60.4*	4.9	+	42.5*
CCOc1cccc(/C=C(/C#N)c2nc3ccccc3[nH]2)c1OCC(=O)O	-2.7	2.7	x	x	-2.1	x	x
COc1ccc(/C=C(\C#N)C(=O)Nc2cccc3ncccc23)cc1OC	-4.6	50.4*	60.1*	69.2*	5.8	0.7	63.7*
COc1ccc(CCNC(=O)C2CCN(C(=O)c3cccc(Cl)c3)CC2)cc1OC	2.2	u	x	x	8.1	x	x
SMILES	MEX-5 binding	RanGTP-Impb inh	Runt-SMMHC FRET	Runt-CBFb FRET	LANA-H2A inh	EBV gp42 block	RUNX1 CBFb TR
CCOc1cc(-c2nc3ccccc3s2)ccc1O	0.4	2.9	116.7*	54.9*	1.7	-4.7	38.2
COc1ccc(C2CC(=O)N3CN(c4ccc(C)c(Cl)c4)CSC3=C2C#N)cc1 (configuration not stated)	2.3	u	37.7	88.3*	-1.5	-22.4	7.9
C=CCn1c(N)c(C(=O)OC(C)(C)C)c2nc3ccccc3nc21	-0.8	29.4*	95.2*	69.8*	x	-21.1	-5.1
CCC1CCCCN1Cc1c(O)ccc2c(=O)c(-c3ccccc3OC)coc12 (configuration not stated)	-0.4	1.7	x	x	-1.3	x	x
CCN1CCN(c2nc(C)nc3c2sc(=S)n3C)CC1	x	x	38.5	53.2*	x	-8.8	-1.2
CCc1ccccc1N1CSC2=C(C#N)C(c3ccccc3F)CC(=O)N2C1 (configuration not stated)	-0.3	u	91.9*	59.8*	3.9	-30.4	-0.5
Cc1[nH]nc2c1C1(CCN(Cc3ccccc3)CC1)C(C#N)=C(N)O2	-1.8	u	36.3	7.9	2.1	17.0	x
CC1(C)CC(=O)C2=C(C1)Nc1[nH]c(=S)[nH]c(=O)c1C2c1ccccc1 (configuration not stated)	-3.3	3.8	59.1*	50.2*	-6.0	1.7	12.3
COc1ccc(C(=O)C2CCN(C(=O)c3ccc(C)cc3)CC2)cc1	1.2	-0.8	-0.8	-3.4	0.5	-0.7	x
N#CC1=C(N)Oc2cc(N)ccc2C1c1ccc(F)cc1 (configuration not stated)	3.7	76.1*	86.0*	72.6*	5.1	-7.9	-11.4
Oc1ccc(O)c(-c2cnns2)c1	-63.1*	-0.5	x	70.8*	-5.7	-23.2	-16.6
O=C(O)CSc1c2c(nc3cc(C(=O)N4CCOCC4)ccc13)CCCC2	-8.9	30.8*	101.7*	58.7*	1.5	-8.9	30.7
COc1cc(-c2nc3ccccc3s2)ccc1O	-1.2	0.3	154.3*	78.7*	-1.4	-4.1	34.1
CC1CCCCC1NC(=O)COC(=O)c1c2c(nc3ccccc13)/C(=C/c1ccco1)CC2 (configuration not stated)	-2.5	-79.4	x	12.7	5.0	9.8	x
Cn1nnnc1SCC(=O)Nc1ccccc1Br	0.5	-0.5	x	x	-1.6	x	x
